The values below come from PubChem BioAssay.

The source made the active and inactive calls.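 The calls were made as follows, unless noted: active = GFP response above 150% of the DMSO level; inconclusive = fewer than 70 events counted for a yeast strain; inactive = the rest.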

Experiment [1] is described as follows: hit retest on RPL19A-GFP reporter strain – cell-based, S. cerevisiae, flow cytometry, cherry picks, mother/daughter gates, confirmation (AID 2270;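 active = GFP response below 50% of the DMSO control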). Particulars: 3 h, at 10 µM, stronger effect = lower value, 100 = same GFP as DMSO wells. In general terms: A flow cytometer gives signals particle by particle.
Experiment [2] can be described thus: yeast TOR pathway reporter LAP4-GFP change – cell-based, cherry picks, flow cytometry, mother/daughter gates, confirmation (AID 2271;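 active = GFP response above 150% of the DMSO control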;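 also: ratio of sample to DMSO plate mean so 100% equals DMSO level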). Particulars: S. cerevisiae LAP4-GFP strain, 3 h, at 10 µM, stronger effect = higher value, 100 means same as DMSO control. In a few lines: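 material = Alexa 633-stained baker's yeast GFP-fusion strain | amount = 0.2 OD600 cells | schedule = 30 °C, 3 h compound incubation, rotating | signal = GFP by flow cytometry | measure = per-gate (all, mother, daughter) GFP response vs DMSO | controls = positive rapamycin (400 ng/mL), negative DMSO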

The nature of experiment [3]: TOR pathway reporter MEP2-GFP, retest of hits – S. cerevisiae, flow cytometry GFP, cherry picks, confirmation (AID 2272;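 active = GFP response above 150% of the DMSO control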;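 also: ratio of well signal to plate DMSO mean so 100% equals DMSO level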). Particulars: S. cerevisiae MEP2-GFP strain, 3 h, at 10 µM, stronger effect = higher value.
The nature of experiment [4]: yeast AGP1-GFP fluorescence change, single-dose – cell-based, flow cytometry, S. cerevisiae, cherry picks, confirmation (AID 2273).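 Also: median GFP channel fluorescence over the whole cell population gate.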 Particulars: S. cerevisiae AGP1-GFP strain, 3 h, at 10 µM.
Experiment [5] in a line: TOR pathway CIT2 reporter hit retest – S. cerevisiae, GFP fusion, cherry picks, mother/daughter gates, confirmation (AID 2274). Particulars: S. cerevisiae CIT2-GFP strain, flow cytometry, 3 h, at 10 µM, stronger effect = higher value.
The mark [6] stands for this setting: measured here: daughter cell gate.
Where [7] appears, read: measured here: mother cell gate.
Where [8] appears, read: measured here: daughter cell gate response.
Setting [9] is: measured here: mother cell gate response.

As to `COc1ccc(CN2CCSc3sccc3C2=O)cc1`, the GFP response vs DMSO is 93.2% (inactive) in experiment [1], 90.7% in experiment [1] (setting [6]), 93.9% in experiment [1] (setting [7]) and 92.6% (inactive) in experiment [3]. Moreover, the figures for the GFP response relative to DMSO in experiment [2], in experiment [2] (setting [8]) and in experiment [2] (setting [9]) were 110% (inactive), 109% and 112%, respectively. In addition, the GFP response, % of DMSO in experiment [4] is 97.3% (inactive); in experiment [5], 102% (inactive); in experiment [5] (setting [6]), 103%; in experiment [5] (setting [7]) it was 102%.

Take `O=C(OCC(=O)N1CCN(C(=O)c2ccco2)CC1)c1cc(-c2ccc(F)cc2)nc2ccccc12`: the GFP response vs DMSO was 78.9% (inactive) in experiment [1], 74.3% in experiment [1] (setting [6]), 74.5% in experiment [1] (setting [7]) and 125% (inactive) in experiment [3]. The GFP response relative to DMSO was 133% (inactive) in experiment [2], 107% in experiment [2] (setting [8]) and 138% in experiment [2] (setting [9]). The GFP response, % of DMSO in experiment [4] was 138% (inactive); in experiment [5], 135% (inactive); in experiment [5] (setting [6]), 114%; in experiment [5] (setting [7]) it was 136%.

With `CCOC(=O)c1ccc(NC(=O)CCc2nc(-c3cccc(C)c3)no2)cc1`, the GFP response vs DMSO in experiment [1] is 97.8% (inactive); in experiment [1] (setting [6]), 98.5%; in experiment [1] (setting [7]), 98.8%; in experiment [3] it was 106% (inactive). Also, the GFP response relative to DMSO in experiment [2] is 102% (inactive); in experiment [2] (setting [8]) it was 101%; in experiment [2] (setting [9]) it was 101%. Also, the GFP response, % of DMSO is 95.8% (inactive) in experiment [4], 102% (inactive) in experiment [5], 102% in experiment [5] (setting [6]) and 99.1% in experiment [5] (setting [7]).

In the case of `COc1cccc(C(=O)Nc2ccccc2)c1`, the GFP response vs DMSO was 98.2% (inactive) in experiment [1], 97.4% in experiment [1] (setting [6]), 96.7% in experiment [1] (setting [7]) and 105% (inactive) in experiment [3]. Besides, the GFP response relative to DMSO in experiment [2] was 106% (inactive); in experiment [2] (setting [8]) it was 102%; in experiment [2] (setting [9]) it was 106%. Besides, the GFP response, % of DMSO in experiment [4] is 95.2% (inactive); in experiment [5], 94% (inactive); in experiment [5] (setting [6]), 93.6%; in experiment [5] (setting [7]) it was 92.6%.

Take `Cc1ccc(/C=C/C(=O)c2ccc(C)cc2)cc1`: the GFP response vs DMSO in experiment [1] was 97.2% (inactive); in experiment [1] (setting [6]), 96.2%; in experiment [1] (setting [7]), 99.3%; in experiment [3] it was 99.5% (inactive). The GFP response relative to DMSO was 98.8% (inactive) in experiment [2], 99.3% in experiment [2] (setting [8]) and 96.5% in experiment [2] (setting [9]). Further, the GFP response, % of DMSO was 98.2% (inactive) in experiment [4], 102% (inactive) in experiment [5], 102% in experiment [5] (setting [6]) and 103% in experiment [5] (setting [7]).

`O=C1CC(Sc2nnc(-c3ccccc3)o2)C(=O)N1c1ccccc1` (stereo unspecified): the GFP response vs DMSO in experiment [1] is 99.9% (inactive); in experiment [1] (setting [6]), 98.7%; in experiment [1] (setting [7]), 100%; in experiment [3], 102% (inactive). In addition, the GFP response relative to DMSO is 106% (inactive) in experiment [2], 105% in experiment [2] (setting [8]) and 107% in experiment [2] (setting [9]). Moreover, the GFP response, % of DMSO in experiment [4] was 98.7% (inactive); in experiment [5], 97.8% (inactive); in experiment [5] (setting [6]), 99.7%; in experiment [5] (setting [7]), 93.4%.

For the compound `COc1cccc(/C=N/Nc2nc(-c3cccnc3)nc3ccccc23)c1`, the GFP response vs DMSO in experiment [1] is 94.7% (inactive); in experiment [1] (setting [6]) it was 93.3%; in experiment [1] (setting [7]) it was 93.5%; in experiment [3], 106% (inactive). The GFP response relative to DMSO in experiment [2] was 104% (inactive); in experiment [2] (setting [8]) it was 101%; in experiment [2] (setting [9]), 106%. Further, the GFP response, % of DMSO was 101% (inactive) in experiment [4], 103% (inactive) in experiment [5], 103% in experiment [5] (setting [6]) and 100% in experiment [5] (setting [7]).

Take `Cc1ccc(C(=O)Nc2nnc(CC(=O)N/N=C/c3ccc(O)c(O)c3)s2)cc1`: the GFP response vs DMSO in experiment [1] is 97.8% (inactive); in experiment [1] (setting [6]), 99%; in experiment [1] (setting [7]), 95.9%; in experiment [3] it was 103% (inactive). In addition, the GFP response relative to DMSO in experiment [2] was 94.1% (inactive); in experiment [2] (setting [8]) it was 92.9%; in experiment [2] (setting [9]), 95.4%. The GFP response, % of DMSO is 104% (inactive) in experiment [4], 103% (inactive) in experiment [5], 103% in experiment [5] (setting [6]) and 104% in experiment [5] (setting [7]).

As for `COc1cc(/C=C2\N=C(c3c(-c4ccccc4)noc3C)OC2=O)ccc1OC(C)=O`, the GFP response vs DMSO was 98.6% (inactive) in experiment [1], 100% in experiment [1] (setting [6]), 98.9% in experiment [1] (setting [7]) and 100% (inactive) in experiment [3]. In addition, the GFP response relative to DMSO in experiment [2] was 91.5% (inactive); in experiment [2] (setting [8]), 92.8%; in experiment [2] (setting [9]), 89.7%. Besides, the GFP response, % of DMSO in experiment [4] was 99.3% (inactive); in experiment [5] it was 103% (inactive); in experiment [5] (setting [6]) it was 103%; in experiment [5] (setting [7]) it was 101%.

With `COCCNc1c(-c2ccc(O)cc2)nc2ccc(Cl)cn12`, the GFP response vs DMSO in experiment [1] was 97.6% (inactive); in experiment [1] (setting [6]), 97.4%; in experiment [1] (setting [7]), 97.7%; in experiment [3] it was 98.3% (inactive). Moreover, the results for the GFP response relative to DMSO in experiment [2], in experiment [2] (setting [8]) and in experiment [2] (setting [9]) were 99.2% (inactive), 99.2% and 98.3%, respectively. Besides, the GFP response, % of DMSO is 93.1% (inactive) in experiment [4], 98.3% (inactive) in experiment [5], 99.1% in experiment [5] (setting [6]) and 97.3% in experiment [5] (setting [7]).

With `Cc1cc(NCCCN2CCOCC2)n2ncc(-c3ccccc3)c2n1`, the GFP response vs DMSO in experiment [1] is 99.3% (inactive); in experiment [1] (setting [6]), 98.1%; in experiment [1] (setting [7]) it was 99.6%; in experiment [3], 102% (inactive). For the same compound, the results for the GFP response relative to DMSO in experiment [2], in experiment [2] (setting [8]) and in experiment [2] (setting [9]) were 96.2% (inactive), 95.6% and 98.3%, respectively. Also, the GFP response, % of DMSO in experiment [4] was 102% (inactive); in experiment [5], 95.2% (inactive); in experiment [5] (setting [6]), 98.1%; in experiment [5] (setting [7]) it was 93.4%.

As for `COc1ccc(C(=O)Oc2ccc(/C=N/NC(=O)c3ccccc3OC)cc2[N+](=O)[O-])cc1`, the GFP response vs DMSO is 102% (inactive) in experiment [1], 103% in experiment [1] (setting [6]), 101% in experiment [1] (setting [7]) and 104% (inactive) in experiment [3]. Further, the GFP response relative to DMSO is 87.2% (inactive) in experiment [2], 87.8% in experiment [2] (setting [8]) and 86.7% in experiment [2] (setting [9]). In addition, the GFP response, % of DMSO was 101% (inactive) in experiment [4], 104% (inactive) in experiment [5], 104% in experiment [5] (setting [6]) and 100% in experiment [5] (setting [7]).

Turning to `Oc1ccc(C2Nc3cccc4cccc(c34)N2)cc1`, the GFP response vs DMSO is 99% (inactive) in experiment [1], 99.2% in experiment [1] (setting [6]), 99.4% in experiment [1] (setting [7]) and 97.8% (inactive) in experiment [3]. The GFP response relative to DMSO in experiment [2] was 107% (inactive); in experiment [2] (setting [8]), 105%; in experiment [2] (setting [9]), 111%. Besides, the GFP response, % of DMSO in experiment [4] was 98.7% (inactive); in experiment [5], 100% (inactive); in experiment [5] (setting [6]), 98.1%; in experiment [5] (setting [7]), 102%.

`COc1cc(/C=C2/N=C(c3ccccc3)OC2=O)c(F)cc1OCc1ccccc1`: the GFP response vs DMSO in experiment [1] is 99.1% (inactive); in experiment [1] (setting [6]), 100%; in experiment [1] (setting [7]), 98%; in experiment [3], 101% (inactive). Moreover, the GFP response relative to DMSO is 98.9% (inactive) in experiment [2], 102% in experiment [2] (setting [8]) and 98.4% in experiment [2] (setting [9]). Also, the GFP response, % of DMSO in experiment [4] was 108% (inactive); in experiment [5], 106% (inactive); in experiment [5] (setting [6]), 105%; in experiment [5] (setting [7]), 106%.

Consider `Cc1ccc2c(c1)/C(=C/c1ccc(F)cc1)C(=O)N2`, for which the GFP response vs DMSO was 94.5% (inactive) in experiment [1], 92.2% in experiment [1] (setting [6]), 92.7% in experiment [1] (setting [7]) and 108% (inactive) in experiment [3]. Also, the GFP response relative to DMSO in experiment [2] is 124% (inactive); in experiment [2] (setting [8]), 110%; in experiment [2] (setting [9]) it was 123%. The GFP response, % of DMSO in experiment [4] is 98.4% (inactive); in experiment [5] it was 95.8% (inactive); in experiment [5] (setting [6]) it was 97.6%; in experiment [5] (setting [7]) it was 94.9%.

Regarding `O=C(c1ccccc1)c1ccccc1N1C(=O)C=CC1=O`, the GFP response vs DMSO in experiment [1] was 90.5% (inactive); in experiment [1] (setting [6]) it was 61.6%; in experiment [1] (setting [7]), 81.2%; in experiment [3] it was 156% (inactive). For the same compound, the figures for the GFP response relative to DMSO in experiment [2], in experiment [2] (setting [8]) and in experiment [2] (setting [9]) were 266% (active), 156% and 263%, respectively. Besides, the GFP response, % of DMSO is 129% (inactive) in experiment [4], 86% (inactive) in experiment [5], 95.2% in experiment [5] (setting [6]) and 71.8% in experiment [5] (setting [7]).
